Data from ChEMBL document CHEMBL4346690, “Structure-activity relationship studies of (E)-3,4-dihydroxystyryl alkyl sulfones as novel neuroprotective agents based on improved antioxidant, anti-inflammatory activities and BBB permeability” (Eur J Med Chem, 2019).
Calls of active or inactive are those of the source. No cut-off for these calls is given here.

Tests used:
[1] = Cytotoxicity against […] BV2 cells assessed as cell viability at 100 uM after 24 hrs by MTT assay; assay type: cell-based; conditions: read-out: Activity
Procedure, shortened: (§1)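 Cells kept in high-glucose DMEM with 10% FBS and 1% PS at 37 °C, 5% CO2. Plated 1 day, then compounds for 24 h; viability by MTT at 100 µM as ODtreated/ODcontrol × 100%, untreated = 100%. Mean ± SD, n = 3.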

[2] = Cytotoxicity against […] BV2 cells assessed as cell viability at 0.625 to 40 uM after 24 hrs by MTS assay; assay type: cell-based; conditions: read-out: Activity
Procedure, shortened: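 Viability of BV2 cells read by MTS under the NO-assay conditions: 3 h compound (0.625–40 µM) pretreatment followed by LPS 100 ng mL−1 for 24 h.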

PC-12 [3] = assay: Neuroprotection activity in rat PC12 cells assessed as reduction in H2O2-induced cell death preincubated for 3 hrs followed by H2O2 addition and measured after 3 hrs by MTS assay; assay type: functional, cell-based
Procedure, shortened: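 PC12 cells plated at 2 × 10^5 cells mL−1 for 1 day, pretreated 3 h with compounds, then H2O2 (final 400 µM) for 3 h. Viability by MTS at 490 nm relative to untreated cells (100%); single-concentration tests at 2.5, 5, 10 µM and IC50 values; mean ± SD, n = 3.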

[4] = Cytotoxicity against rat PC12 cells assessed as cell viability at 100 uM after 24 hrs by MTT assay; assay type: cell-based, PC-12; conditions: read-out: Activity; procedure, shortened: as §1
[5] = Anti-neuroinflammatory activity in […] BV2 cells assessed as reduction in LPS-induced NO production preincubated for 3 hrs followed by LPS stimulation for 24 hrs by Griess assay; assay type: functional, cell-based; conditions: BV-2
Procedure, shortened: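 BV2 microglia seeded 3 × 10^5 cells mL−1 for 1 day; compounds in medium added for 3 h, then LPS (final 100 ng mL−1) for a further 24 h. Supernatant mixed with Griess reagent, absorbance at 540 nm. Inhibition % from NO release of LPS-only, unstimulated and compound+LPS wells; IC50 reported; mean ± SD, n = 3.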

[6] = Antioxidant activity assessed as DPPH radical scavenging activity after 1 hr by […]; assay type: functional
Procedure, shortened: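 DPPH (0.2 mM) in ethanol mixed with sample, kept 1 h at room temperature, absorbance read at 517 nm. Scavenging % = [1−(Ac−Ab)/A0]×100, where Ab is the sample in ethanol without DPPH and A0 is the ethanol+DPPH control. EC50 reported; vitamin C used as reference antioxidant; mean ± SD, n = 3.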

PC-12 [7] = assay: Neuroprotection activity in rat PC12 cells assessed as reduction in 6-OHDA-induced cell damages at 10 uM preincubated for 3 hrs followed by H2O2 addition and measured after 24 hrs by MTT assay relative to control; assay type: functional, cell-based; conditions: in the assay text read “6-OHDA addition” for “H2O2 addition”
Procedure, shortened: (§2)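 PC12 cells plated at 2 × 10^5 cells mL−1 for 1 day, pretreated 3 h with compounds at 2.5, 5 or 10 µM, then 6-OHDA (final 250 µM) added for 24 h. Viability by MTT, absorbance 570 nm; untreated cells = 100%; mean ± SD, n = 3.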

PC-12 [8] = assay: Neuroprotection activity in rat PC12 cells assessed as reduction in 6-OHDA-induced cell damages at 2.5 uM preincubated for 3 hrs followed by H2O2 addition and measured after 24 hrs by MTT assay relative to control; assay type: functional, cell-based; conditions: in the assay text read “6-OHDA addition” for “H2O2 addition”; procedure, shortened: as §2

SMILES | viability at 24 h, 100 µM [1] [%] | viability at 24 h, up to 40 µM [2] [%] | IC50 (PC-12 [3]) [µM] | viability at 24 h, 100 µM [4] [%] | IC50 [5] [µM] | EC50 [6] [µM] | Activity (PC-12 [7]) | Activity (PC-12 [8])
O=S(=O)(/C=C/c1ccc(O)c(O)c1)CC1CC1 | 87.8 | > 90 | 6.61 | 92.9 | 33.5 | 10.5 | inactive | –
CC(C)(C)OC(=O)N1CCCC1CS(=O)(=O)/C=C/c1ccc(O)c(O)c1 (stereo unspecified) | 68.7 | > 90 | 7.2 | 52.5 | 7 | 7.1 | inactive | –
O=S(=O)(/C=C/c1ccc(O)c(O)c1)CCCCCCCCO | 49.5 | > 90 | 7.91 | 87.3 | 12.2 | 6.7 | Active | Active
O=S(=O)(/C=C/c1ccc(O)c(O)c1)CC1CCC1 | 83.8 | > 90 | 4.81 | 80.2 | 20.8 | 8.8 | Active | –
O=S(=O)(/C=C/c1ccc(O)c(O)c1)CC1CCCC1 | 72.7 | > 90 | 2.19 | 85.4 | 15.8 | 9.4 | Active | Active
O=S(=O)(/C=C/c1ccc(O)c(O)c1)CCCCCCCCCO | 54.4 | > 90 | 7.91 | 95.2 | 11 | 7.5 | Active | Active
O=C(/C=C/c1ccc(O)c(O)c1)OCCc1ccccc1 [CAFFEIC ACID PHENETHYL ESTER] | 69.3 | > 90 | 2 | 85.1 | 6 | 14.6 | Active | –
O=S(=O)(/C=C/c1ccc(O)c(O)c1)CCCCCCCO | 72 | > 90 | 9.91 | 91.8 | 14.3 | 5.9 | Active | Active
CCCCCCCCCS(=O)(=O)/C=C/c1ccc(O)c(O)c1 | 66.6 | > 90 | 1.93 | 70.6 | 7.4 | 7.7 | Active | Active
CCCCCCCCS(=O)(=O)/C=C/c1ccc(O)c(O)c1 | 63.6 | > 90 | 1.45 | 73.6 | 7.6 | 6.4 | Active | Active
CCCCCCCCCCS(=O)(=O)/C=C/c1ccc(O)c(O)c1 | 34.1 | > 90 | 2.21 | 59.7 | 7.3 | 6.8 | Active | Active
CCCCCCCS(=O)(=O)/C=C/c1ccc(O)c(O)c1 | 52.5 | > 90 | 1.33 | 85.7 | 8.5 | 7.1 | Active | Active
O=S(=O)(/C=C/c1ccc(O)c(O)c1)CCC1CCCC1 | 76.6 | > 90 | 1.96 | 77.7 | 2.5 | 6.8 | Active | Active
O=S(=O)(/C=C/c1ccc(O)c(O)c1)CC1CCCN1 (stereo unspecified) | 76.4 | > 90 | – | 55.9 | 103 | 13.8 | – | –
O=S(=O)(/C=C/c1ccc(O)c(O)c1)CC1CCCO1 (stereo unspecified) | 93.9 | > 90 | 27.1 | 98 | 54.6 | 10.5 | inactive | –
O=S(=O)(/C=C/c1ccc(O)c(O)c1)CC1CCCCO1 (stereo unspecified) | 78.8 | > 90 | 3.34 | 88.3 | 6.9 | 10.8 | Active | –
O=S(=O)(/C=C/c1ccc(O)c(O)c1)CCC1CCCCC1 | 62.6 | > 90 | 2 | 94.9 | 11.3 | 9.8 | Active | Active
CCCCCCCCCCCS(=O)(=O)/C=C/c1ccc(O)c(O)c1 | 23.2 | > 90 | 2.34 | 52.1 | 6.9 | 11.4 | Active | Active
CCCCCCCCCCCCS(=O)(=O)/C=C/c1ccc(O)c(O)c1 | 25.2 | > 90 | 2.27 | 28.2 | 6.6 | 8.5 | Active | Active
O=S(=O)(/C=C/c1ccc(O)c(O)c1)CCCCCCCCCCCO | 50.4 | > 90 | 24.1 | 100 | 13.3 | 22.6 | Active | Active
